Data: ChEMBL document CHEMBL4813946, “Discovery of novel 4-azaaryl-N-phenylpyrimidin-2-amine derivatives as potent and selective FLT3 inhibitors for acute myeloid leukaemia with FLT3 mutations” (Eur J Med Chem, 2021)
Active and inactive are the calls of the source. No cut-off for these calls is given here.

Experiments:
[1] = test system: U-937; experiment: Induction of apoptosis in human U937 cells assessed as early apoptotic cells at 1 x GI50 concentration incubated for 48 hrs by annexin V-FITC staining based flow cytometry (Rvb =2.78 %); format: functional
[2] = target: Receptor-type tyrosine-protein kinase FLT3 (Homo sapiens, UniProt P36888, D835Y); experiment: Inhibition of FLT3 D835Y mutant (unknown origin) incubated for 120 mins by ADP-glo based luminescence assay
[3] = Antiproliferative activity against human MOLM-13 cells harboring FLT3-ITD mutant assessed as reduction in cell viability after 72 hrs by resazurin assay; format: functional; details: MOLM-13, 72 h
Method in brief: (§1)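 Cells seeded and pre-incubated 24 h at 37 °C, 5% CO2, then given a five-fold dilution series of compound (from 10 mM DMSO stock) in medium, in triplicate. Resazurin added after 72 h exposure, 4 h in dark at 37 °C. Fluorescence read at 570/585 nm, normalised to DMSO vehicle. GI50 by non-linear regression; mean ± SD of at least two replicates.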

[4] = test system: NB-4; experiment: Antiproliferative activity against human NB-4 cells harboring wild type FLT3 assessed as reduction in cell viability after 72 hrs by resazurin assay; format: functional; method in brief: as §1
[5] = test system: K562; experiment: Antiproliferative activity against human K562 cells harboring FLT3 knockout gene assessed as reduction in cell viability after 72 hrs by resazurin assay; format: functional; method in brief: as §1
[6] = test system: MV4-11; experiment: Induction of apoptosis in human MV4-11 cells assessed as late apoptotic cells at 1 x GI50 concentration incubated for 24 hrs by annexin V-FITC and propidium iodide staining based flow cytometry (reference value: 12.45 %); format: functional
[7] = test system: MV4-11; experiment: Induction of apoptosis in human MV4-11 cells assessed as necrotic cells at 5 x GI50 concentration incubated for 24 hrs by annexin V-FITC and propidium iodide staining based flow cytometry (reference value: 0.75 %); format: functional
[8] = test system: MV4-11; experiment: Induction of apoptosis in human MV4-11 cells assessed as early apoptotic cells at 10 x GI50 concentration incubated for 24 hrs by annexin V-FITC and propidium iodide staining based flow cytometry (reference value: 2.12 %); format: functional
[9] = test system: MV4-11; experiment: Induction of apoptosis in human MV4-11 cells assessed as necrotic cells at 10 x GI50 concentration incubated for 24 hrs by annexin V-FITC and propidium iodide staining based flow cytometry (reference value: 0.75 %); format: functional
[10] = test system: MV4-11; experiment: Induction of apoptosis in human MV4-11 cells assessed as viable cells at 10 x GI50 concentration incubated for 24 hrs by annexin V-FITC and propidium iodide staining based flow cytometry (reference value: 84.68 %); format: functional
[11] = test system: MV4-11; experiment: Induction of apoptosis in human MV4-11 cells assessed as late apoptotic cells at 20 x GI50 concentration incubated for 24 hrs by annexin V-FITC and propidium iodide staining based flow cytometry (reference value: 12.45 %); format: functional
[12] = test system: MV4-11; experiment: Induction of apoptosis in human MV4-11 cells assessed as early apoptotic cells at 1 x GI50 concentration incubated for 48 hrs by annexin V-FITC and propidium iodide staining based flow cytometry (reference value: 1.08 %); format: functional
[13] = test system: MV4-11; experiment: Induction of apoptosis in human MV4-11 cells assessed as early apoptotic cells at 5 x GI50 concentration incubated for 48 hrs by annexin V-FITC and propidium iodide staining based flow cytometry (Rvb =1.08 %); format: functional
[14] = test system: MV4-11; experiment: Induction of apoptosis in human MV4-11 cells assessed as late apoptotic cells at 5 x GI50 concentration incubated for 48 hrs by annexin V-FITC and propidium iodide staining based flow cytometry (reference value: 6.59 %); format: functional
[15] = test system: MV4-11; experiment: Induction of apoptosis in human MV4-11 cells assessed as necrotic cells at 5 x GI50 concentration incubated for 48 hrs by annexin V-FITC and propidium iodide staining based flow cytometry (reference value: 0.45 %); format: functional
[16] = test system: MV4-11; experiment: Induction of apoptosis in human MV4-11 cells assessed as late apoptotic cells at 20 x GI50 concentration incubated for 48 hrs by annexin V-FITC and propidium iodide staining based flow cytometry (reference value: […] %); format: functional
[17] = test system: U-937; experiment: Induction of apoptosis in human U937 cells assessed as necrotic cells at 1 x GI50 concentration incubated for 24 hrs by annexin V-FITC and propidium iodide staining based flow cytometry (reference value: 1.10 %); format: functional
[18] = test system: U-937; experiment: Induction of apoptosis in human U937 cells assessed as viable cells at 1 x GI50 concentration incubated for 24 hrs by annexin V-FITC and propidium iodide staining based flow cytometry (reference value: 86.80 %); format: functional
[19] = test system: U-937; experiment: Induction of apoptosis in human U937 cells assessed as necrotic cells at 10 x GI50 concentration incubated for 24 hrs by annexin V-FITC and propidium iodide staining based flow cytometry (reference value: 1.10 %); format: functional
[20] = test system: U-937; experiment: Induction of apoptosis in human U937 cells assessed as viable cells at 10 x GI50 concentration incubated for 24 hrs by annexin V-FITC and propidium iodide staining based flow cytometry (reference value: 86.80 %); format: functional
[21] = test system: U-937; experiment: Induction of apoptosis in human U937 cells assessed as early apoptotic cells at 20 x GI50 concentration incubated for 24 hrs by annexin V-FITC and propidium iodide staining based flow cytometry (reference value: 1.81 %); format: functional
[22] = target: Receptor-type tyrosine-protein kinase FLT3 (Homo sapiens) (UniProt P36888); experiment: Inhibition of FLT3-mediated signalling pathway in human MV4-11 cells assessed as inhibition of S6RP phosphorylation upto 20 x GI50 concentration incubated for 6 hrs by western blot analysis; format: cell-based
Method in brief: (§2)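 Cells lysed in phosphate lysis buffer with protease inhibitors and protein quantified. Western blots probed phospho and total STAT5, AKT, ERK, S6RP and eIF4E, plus full-length and cleaved PARP and caspase-3, with β-actin as loading control. At least two independent experiments.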

[23] = test system: U-937; experiment: Induction of apoptosis in human U937 cells assessed as necrotic cells at 5 x GI50 concentration incubated for 48 hrs by annexin V-FITC staining based flow cytometry (reference value: 1.16 %); format: functional
[24] = test system: U-937; experiment: Induction of apoptosis in human U937 cells assessed as early apoptotic cells at 10 x GI50 concentration incubated for 48 hrs by annexin V-FITC staining based flow cytometry (reference value: 2.78 %); format: functional
[25] = test system: U-937; experiment: Induction of apoptosis in human U937 cells assessed as necrotic cells at 10 x GI50 concentration incubated for 48 hrs by annexin V-FITC staining based flow cytometry (reference value: 1.16 %); format: functional
[26] = test system: U-937; experiment: Induction of apoptosis in human U937 cells assessed as early apoptotic cells at 20 x GI50 concentration incubated for 48 hrs by annexin V-FITC staining based flow cytometry (reference value: 2.78 %); format: functional
[27] = test system: U-937; experiment: Induction of apoptosis in human U937 cells assessed as necrotic cells at 20 x GI50 concentration incubated for 48 hrs by annexin V-FITC staining based flow cytometry (reference value: 1.16 %); format: functional
[28] = test system: U-937; experiment: Induction of apoptosis in human U937 cells assessed as viable cells at 20 x GI50 concentration incubated for 48 hrs by annexin V-FITC staining based flow cytometry (reference value: 86.25%); format: functional
[29] = target: Receptor-type tyrosine-protein kinase FLT3 (Homo sapiens) (UniProt P36888); experiment: Inhibition of FLT3-mediated signalling pathway in human U-937 cells assessed as inhibition of AKT phosphorylation upto 20 x GI50 concentration incubated for 6 hrs by western blot analysis; format: cell-based; method in brief: as §2

CC(=O)N1CCN(c2ccc(Nc3nccc(-c4cn(C)c5ncccc45)n3)cc2)CC1
Activity [1]: 2.21% | Ki [2]: 47 nM | GI50 [3]: 23 nM | GI50 [4]: 1060 nM | GI50 [5]: > 10000 nM | Activity [6]: 14.35% | Activity [7]: 1.86% | Activity [8]: 2.54% | Activity [9]: 2.13% | Activity [10]: 75% | Activity [11]: 2.03% | Activity [12]: 2.99% | Activity [13]: 3.06% | Activity [14]: 9.25% | Activity [15]: 0.86% | Activity [16]: 1.56% | Activity [17]: 1.42% | Activity [18]: 88.19% | Activity [19]: 1.4% | Activity [20]: 85.8% | Activity [21]: 2.63% | inhibition [22]: Active | Activity [23]: 1.19% | Activity [24]: 3.06% | Activity [25]: 1.57% | Activity [26]: 3.44% | Activity [27]: 1.73% | Activity [28]: 80.33% | inhibition [29]: Active
